# Data: ChEMBL document CHEMBL1275561, “In vitro activities of doripenem, a new broad-spectrum carbapenem, against recently collected clinical anaerobic isolates, with emphasis on the Bacteroides fragilis group” (2008)
# Values joined by “and” are separate entries in the source; they are usually repeats but may differ in a detail not shown here. Equal entries are not always repeated.
# What was measured:
# Format in all cases: functional
# Bacteroides caccae [1] = assay: Antimicrobial activity against Bacteroides caccae assessed as resistant isolates by agar dilution method
# Procedure, shortened: (§1)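 CLSI agar dilution on enriched brucella agar (5% lysed defibrinated sheep blood, 1 μg/ml vitamin K1), plates made on test day. Log-phase inocula adjusted to 0.5 McFarland; about 10^5 CFU/spot by Steers replicator. Incubated anaerobically at 37°C for 48 h. MIC was the lowest concentration giving a marked change in growth versus the drug-free control plate. Resistance rates used CLSI anaerobe breakpoints. Controls were B. fragilis ATCC 25285 and B. thetaiotaomicron ATCC 29741.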
# [2] = system: Parabacteroides distasonis; assay: Antimicrobial activity against Bacteroides distasonis assessed as resistant isolates by agar dilution method; procedure, shortened: as §1
# Bacteroides fragilis [3] = assay: Antimicrobial activity against Bacteroides fragilis assessed as resistant isolates by agar dilution method; procedure, shortened: as §1
# Bacteroides ovatus [4] = assay: Antimicrobial activity against Bacteroides ovatus assessed as resistant isolates by agar dilution method; procedure, shortened: as §1
# [5] = system: Bacteroides thetaiotaomicron; assay: Antimicrobial activity against Bacteroides thetaiotaomicron assessed as resistant isolates by agar dilution method; procedure, shortened: as §1
# Bacteroides uniformis [6] = assay: Antimicrobial activity against Bacteroides uniformis assessed as resistant isolates by agar dilution method; procedure, shortened: as §1
# Phocaeicola vulgatus [7] = assay: Antimicrobial activity against Bacteroides vulgatus assessed as resistant isolates by agar dilution method; procedure, shortened: as §1
# Bacteroides eggerthii [8] = assay: Antimicrobial activity against Bacteroides eggerthii assessed as resistant isolates by agar dilution method; procedure, shortened: as §1
# Parabacteroides merdae [9] = assay: Antimicrobial activity against Bacteroides merdae assessed as resistant isolates by agar dilution method; procedure, shortened: as §1
# Bacteroides nordii [10] = assay: Antimicrobial activity against Bacteroides nordii assessed as resistant isolates by agar dilution method; procedure, shortened: as §1
# Clostridioides difficile [11] = assay: Antimicrobial activity against Clostridium difficile by agar dilution method in presence of beta-lactamase inhibitor Sulbactam
# Procedure, shortened: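 MICs by CLSI agar dilution on enriched brucella agar (5% lysed defibrinated sheep blood, 1 μg/ml vitamin K1). Log-phase inoculum at 0.5 McFarland, about 10^5 CFU/spot by replicator. Plates held anaerobically at 37°C for 48 h. Endpoint was the lowest concentration giving a marked change in growth against the control plate. Eubacterium lentum ATCC 43055 was the control.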
# [Clostridium] innocuum [12] = Antimicrobial activity against Clostridium innocuum assessed as resistant isolates by agar dilution method; details: pooled result: one value given for 4 cell lines, strains, targets or settings
# Finegoldia magna [13] = assay: Antimicrobial activity against Finegoldia magna by agar dilution method in presence of beta-lactamase inhibitor Sulbactam
# Procedure, shortened: (§2)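 Gram-positive anaerobes were tested by CLSI agar dilution on brucella agar enriched with 5% lysed defibrinated sheep blood and 1 μg/ml vitamin K1. Inoculum was log-phase growth at 0.5 McFarland, about 10^5 CFU/spot by replicator. Incubation was anaerobic, 37°C, 48 h. MIC was the lowest concentration with a marked growth change versus the drug-free plate. Eubacterium lentum ATCC 43055 was the control, and tests were repeated if it fell outside the CLSI range.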
# Finegoldia magna [14] = assay: Antimicrobial activity against Finegoldia magna assessed as resistant isolates by agar dilution method
# Procedure, shortened: (§3)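 Agar dilution following CLSI on brucella agar with 5% lysed defibrinated sheep blood and 1 μg/ml vitamin K1, plates made on test day. Log-phase cells at 0.5 McFarland, about 10^5 CFU/spot by Steers replicator, 48 h anaerobic at 37°C. MIC read as the lowest concentration causing a marked growth change versus control. Resistance counted by CLSI anaerobe breakpoints. Eubacterium lentum ATCC 43055 served as control.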
# [15] = system: Peptoniphilus asaccharolyticus; assay: Antimicrobial activity against Peptoniphilus asaccharolyticus assessed as resistant isolates by agar dilution method; details: pooled result: one value given for 4 cell lines, strains, targets or settings; procedure, shortened: as §3
# Cutibacterium acnes [16] = assay: Antimicrobial activity against Propionibacterium acnes by agar dilution method in presence of beta-lactamase inhibitor Sulbactam
# Procedure, shortened: (§4)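 Log-phase isolates were adjusted to 0.5 McFarland, and about 10^5 CFU/spot was delivered by Steers replicator. Plates were incubated anaerobically at 37°C for 48 h. MIC was the lowest concentration giving a marked growth change versus the control plate. Eubacterium lentum ATCC 43055 was the QC strain, with repeats when out of range.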
# Cutibacterium acnes [17] = assay: Antimicrobial activity against Propionibacterium acnes assessed as resistant isolates by agar dilution method; procedure, shortened: as §3
# Propionibacterium [18] = assay: Antimicrobial activity against Propionibacterium sp. assessed as resistant isolates by agar dilution method; procedure, shortened: as §3
# [19] = system: Parabacteroides distasonis; assay: Antimicrobial activity against Bacteroides distasonis by agar dilution method
# Procedure, shortened: (§5)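 CLSI agar dilution on enriched brucella agar (5% lysed defibrinated sheep blood, 1 μg/ml vitamin K1), with drug plates made on the test day. Log-phase cells were adjusted to 0.5 McFarland, and about 10^5 CFU/spot was delivered by Steers replicator. Plates were incubated anaerobically at 37°C for 48 h. MIC was the lowest concentration giving a marked growth change versus the control plate. Controls were B. fragilis ATCC 25285 and B. thetaiotaomicron ATCC 29741.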
# Bacteroides caccae [20] = assay: Antimicrobial activity against Bacteroides caccae by agar dilution method; procedure, shortened: as §5
# Bacteroides fragilis [21] = assay: Antimicrobial activity against Bacteroides fragilis by agar dilution method; procedure, shortened: as §5
# Bacteroides ovatus [22] = assay: Antimicrobial activity against Bacteroides ovatus by agar dilution method; procedure, shortened: as §5
# [23] = system: Bacteroides thetaiotaomicron; assay: Antimicrobial activity against Bacteroides thetaiotaomicron by agar dilution method; procedure, shortened: as §5
# Bacteroides uniformis [24] = assay: Antimicrobial activity against Bacteroides uniformis by agar dilution method; procedure, shortened: as §5
# Phocaeicola vulgatus [25] = assay: Antimicrobial activity against Bacteroides vulgatus by agar dilution method; procedure, shortened: as §5
# Bacteroides eggerthii [26] = assay: Antimicrobial activity against Bacteroides eggerthii by agar dilution method; procedure, shortened: as §5
# Parabacteroides merdae [27] = assay: Antimicrobial activity against Bacteroides merdae by agar dilution method; procedure, shortened: as §5
# Bacteroides nordii [28] = assay: Antimicrobial activity against Bacteroides nordii by agar dilution method; procedure, shortened: as §5
# Clostridioides difficile [29] = assay: Antimicrobial activity against Clostridium difficile by agar dilution method
# Clostridium perfringens = assay: Antimicrobial activity against Clostridium perfringens by agar dilution method
# [Clostridium] innocuum [30] = Antimicrobial activity against Clostridium innocuum by agar dilution method
# [31] = system: Clostridium paraputrificum; assay: Antimicrobial activity against Clostridium paraputrificum by agar dilution method
# Clostridium subterminale = assay: Antimicrobial activity against Clostridium subterminale by agar dilution method
# Clostridium tertium = assay: Antimicrobial activity against Clostridium tertium by agar dilution method
# Finegoldia magna [32] = assay: Antimicrobial activity against Finegoldia magna by agar dilution method; procedure, shortened: as §2
# [33] = system: Peptoniphilus asaccharolyticus; assay: Antimicrobial activity against Peptoniphilus asaccharolyticus by agar dilution method; procedure, shortened: as §2
# Parvimonas micra = assay: Antimicrobial activity against Micromonas micros by agar dilution method; procedure, shortened: as §2
# Anaerococcus prevotii = assay: Antimicrobial activity against Anaerococcus prevotii by agar dilution method; procedure, shortened: as §2
# Peptostreptococcus sp. = assay: Antimicrobial activity against Peptostreptococcus sp. by agar dilution method; procedure, shortened: as §4
# Cutibacterium acnes [34] = assay: Antimicrobial activity against Propionibacterium acnes by agar dilution method; procedure, shortened: as §4
# Propionibacterium [35] = assay: Antimicrobial activity against Propionibacterium sp. by agar dilution method; procedure, shortened: as §4
structure (smiles),measurement,setting,value
CC1(C)S[C@@H]2[C@H](NC(=O)[C@H](N)c3ccccc3)C(=O)N2[C@H]1C(=O)O [AMPICILLIN],Activity,Bacteroides caccae [1],0%
same,Activity,[2],6.7%
same,Activity,Bacteroides fragilis [3],4.5%
same,Activity,Bacteroides ovatus [4],11.4%
same,Activity,[5],3.8%
same,Activity,Bacteroides uniformis [6],0%
same,Activity,Phocaeicola vulgatus [7],0%
same,Activity,Bacteroides eggerthii [8],0%
same,Activity,Parabacteroides merdae [9],0%
same,Activity,Bacteroides nordii [10],0%
same,MIC,Clostridioides difficile [11],4 µg/mL
same,Activity,[Clostridium] innocuum [12],5.6%
same,MIC,Finegoldia magna [13],2 µg/mL
same,MIC,"Finegoldia magna [13]; Finegoldia magna, read-out: MIC",2 µg/mL
same,Activity,Finegoldia magna [14],0%
same,Activity,[15],0%
same,MIC,Cutibacterium acnes [16],0.25 µg/mL and 0.5 µg/mL
same,MIC,"Cutibacterium acnes [16]; Cutibacterium acnes, read-out: MIC",0.25 µg/mL
same,Activity,Cutibacterium acnes [17],0%
same,Activity,Propionibacterium [18],0%
C[C@@H](O)[C@H]1C(=O)N2C(C(=O)O)=C(SCCNC=N)C[C@H]12 [IMIPENEM ANHYDROUS],MIC50,[19],0.25 µg/mL
same,MIC90,[19],2 µg/mL
same,Activity,Bacteroides caccae [1],0%
same,MIC50,Bacteroides caccae [20],0.5 µg/mL
same,MIC90,Bacteroides caccae [20],2 µg/mL
same,Activity,[2],0%
same,MIC50,Bacteroides fragilis [21],0.5 µg/mL
same,MIC90,Bacteroides fragilis [21],1 µg/mL
same,Activity,Bacteroides fragilis [3],1%
same,MIC50,Bacteroides ovatus [22],0.5 µg/mL
same,MIC90,Bacteroides ovatus [22],2 µg/mL
same,Activity,Bacteroides ovatus [4],0%
same,MIC50,[23],1 µg/mL
same,MIC90,[23],2 µg/mL
same,Activity,[5],0%
same,MIC50,Bacteroides uniformis [24],1 µg/mL
same,MIC90,Bacteroides uniformis [24],1 µg/mL
same,Activity,Bacteroides uniformis [6],0%
same,MIC50,Phocaeicola vulgatus [25],1 µg/mL
same,MIC90,Phocaeicola vulgatus [25],2 µg/mL
same,Activity,Phocaeicola vulgatus [7],0%
same,MIC50,Bacteroides eggerthii [26],0.5 µg/mL
same,MIC90,Bacteroides eggerthii [26],1 µg/mL
same,Activity,Bacteroides eggerthii [8],0%
same,MIC50,Parabacteroides merdae [27],0.5 µg/mL
same,MIC90,Parabacteroides merdae [27],1 µg/mL
same,Activity,Parabacteroides merdae [9],0%
same,MIC50,Bacteroides nordii [28],0.5 µg/mL
same,MIC90,Bacteroides nordii [28],1 µg/mL
same,Activity,Bacteroides nordii [10],0%
same,MIC,Clostridioides difficile [29],2 µg/mL
same,MIC50,Clostridium perfringens,0.5 µg/mL
same,MIC90,Clostridium perfringens,0.5 µg/mL
same,MIC50,[Clostridium] innocuum [30],2 µg/mL
same,MIC90,[Clostridium] innocuum [30],2 µg/mL
same,Activity,[Clostridium] innocuum [12],16.7%
same,MIC50,[31],2 µg/mL
same,MIC90,[31],2 µg/mL
same,MIC50,Clostridium subterminale,2 µg/mL
same,MIC90,Clostridium subterminale,2 µg/mL
same,MIC50,Clostridium tertium,2 µg/mL
same,MIC90,Clostridium tertium,2 µg/mL
same,MIC50,Finegoldia magna [32],0.25 µg/mL
same,MIC90,Finegoldia magna [32],0.25 µg/mL
same,Activity,Finegoldia magna [14],0%
same,MIC50,[33],0.125 µg/mL
same,MIC90,[33],0.5 µg/mL
same,Activity,[15],0%
same,MIC50,Parvimonas micra,0.125 µg/mL
same,MIC90,Parvimonas micra,0.5 µg/mL
same,MIC50,Anaerococcus prevotii,0.125 µg/mL
same,MIC90,Anaerococcus prevotii,0.5 µg/mL
same,MIC50,Peptostreptococcus sp.,0.125 µg/mL
same,MIC90,Peptostreptococcus sp.,0.5 µg/mL
same,MIC,Cutibacterium acnes [34],0.06 µg/mL
same,MIC50,Cutibacterium acnes [34],0.06 µg/mL
same,MIC90,Cutibacterium acnes [34],0.06 µg/mL
same,Activity,Cutibacterium acnes [17],0%
same,MIC,Propionibacterium [35],0.06 µg/mL
same,MIC50,Propionibacterium [35],0.06 µg/mL
same,MIC90,Propionibacterium [35],0.25 µg/mL
same,Activity,Propionibacterium [18],0%
